Measured values as given in the M2OR odorant receptor database.
Positions count from the first letter of the chain named.

Columns and labels:
Conditions in all cases: stereoisomer not certain
O5AP2 A105T = system: T1, O5AP2 A105T
T1 sequence (whole entry): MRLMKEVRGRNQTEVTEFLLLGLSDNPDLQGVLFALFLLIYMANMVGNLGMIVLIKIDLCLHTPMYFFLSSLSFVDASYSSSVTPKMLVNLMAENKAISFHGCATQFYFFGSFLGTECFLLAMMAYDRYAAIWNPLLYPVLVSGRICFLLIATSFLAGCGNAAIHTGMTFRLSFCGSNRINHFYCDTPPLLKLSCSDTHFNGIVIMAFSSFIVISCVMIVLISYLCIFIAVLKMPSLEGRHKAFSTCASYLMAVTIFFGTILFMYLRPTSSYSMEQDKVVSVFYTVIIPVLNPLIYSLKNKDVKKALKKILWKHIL
Summary of the method: (§1)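 Values were gathered from published papers (main text and supplementary material), with extra details requested from the original authors when needed, and checked for typos and inconsistencies. Each receptor–molecule pair is called responsive (active) if the original authors judged the measured signal statistically different from baseline, and non-responsive (inactive) otherwise. Assay methods varied by source, often transient mammalian cell-line luciferase assays. Recorded details include cell line, G-protein, co-transfected protein and tags.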

O5AU1 = system: T2, O5AU1
T2 sequence (whole entry): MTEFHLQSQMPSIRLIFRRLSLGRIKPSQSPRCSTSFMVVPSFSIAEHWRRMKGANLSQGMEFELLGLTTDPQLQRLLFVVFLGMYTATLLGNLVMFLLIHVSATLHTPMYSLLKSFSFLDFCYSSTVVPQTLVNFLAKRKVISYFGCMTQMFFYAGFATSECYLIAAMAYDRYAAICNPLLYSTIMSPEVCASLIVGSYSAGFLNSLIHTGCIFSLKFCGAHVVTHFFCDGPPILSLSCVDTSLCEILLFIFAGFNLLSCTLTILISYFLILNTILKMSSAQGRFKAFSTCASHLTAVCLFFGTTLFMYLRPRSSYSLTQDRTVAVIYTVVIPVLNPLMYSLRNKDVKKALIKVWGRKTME
Summary of the method: as §1

O5H14 = system: T3, O5H14
T3 sequence (whole entry): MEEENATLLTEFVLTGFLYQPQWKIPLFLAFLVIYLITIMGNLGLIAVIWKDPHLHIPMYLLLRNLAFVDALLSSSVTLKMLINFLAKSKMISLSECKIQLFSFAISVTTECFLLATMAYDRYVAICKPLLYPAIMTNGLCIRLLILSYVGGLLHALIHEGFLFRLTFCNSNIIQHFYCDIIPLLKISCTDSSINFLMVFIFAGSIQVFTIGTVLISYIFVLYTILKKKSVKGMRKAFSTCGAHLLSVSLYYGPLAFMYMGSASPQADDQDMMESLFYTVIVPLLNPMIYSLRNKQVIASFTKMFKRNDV
Summary of the method: as §1

O5H15 V108I S148T T167S = system: T4, O5H15 V108I S148T T167S
T4 sequence (whole entry): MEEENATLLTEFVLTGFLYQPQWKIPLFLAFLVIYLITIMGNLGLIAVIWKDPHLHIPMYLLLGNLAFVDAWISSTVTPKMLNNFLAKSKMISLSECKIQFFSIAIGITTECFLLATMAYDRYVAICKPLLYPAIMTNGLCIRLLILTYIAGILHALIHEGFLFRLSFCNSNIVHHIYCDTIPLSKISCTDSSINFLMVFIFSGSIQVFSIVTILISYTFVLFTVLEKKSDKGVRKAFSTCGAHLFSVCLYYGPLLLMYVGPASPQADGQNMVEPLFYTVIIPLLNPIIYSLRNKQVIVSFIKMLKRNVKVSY
Summary of the method: as §1

O6C65 T222A = system: T5, O6C65 T222A
T5 sequence (whole entry): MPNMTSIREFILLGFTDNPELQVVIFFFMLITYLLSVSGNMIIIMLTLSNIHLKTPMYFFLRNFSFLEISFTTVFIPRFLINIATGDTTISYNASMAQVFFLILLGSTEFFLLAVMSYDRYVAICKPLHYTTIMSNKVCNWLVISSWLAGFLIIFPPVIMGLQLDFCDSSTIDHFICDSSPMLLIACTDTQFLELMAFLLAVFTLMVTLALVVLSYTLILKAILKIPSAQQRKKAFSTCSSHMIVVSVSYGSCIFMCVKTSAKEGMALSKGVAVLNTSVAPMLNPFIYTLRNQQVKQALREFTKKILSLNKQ
Summary of the method: as §1

O6C70 L181P = system: T6, O6C70 L181P
T6 sequence (whole entry): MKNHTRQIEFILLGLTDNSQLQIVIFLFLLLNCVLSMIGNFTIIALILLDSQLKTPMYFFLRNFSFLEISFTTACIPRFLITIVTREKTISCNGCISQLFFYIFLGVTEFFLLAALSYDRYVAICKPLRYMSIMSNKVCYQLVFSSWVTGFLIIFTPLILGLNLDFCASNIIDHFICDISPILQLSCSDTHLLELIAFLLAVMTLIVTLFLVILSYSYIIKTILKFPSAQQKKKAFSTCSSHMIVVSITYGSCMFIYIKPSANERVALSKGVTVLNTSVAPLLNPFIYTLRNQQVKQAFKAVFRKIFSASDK
Summary of the method: as §1

O7E24 S193F P242S = system: T7, O7E24 S193F P242S
T7 sequence (whole entry): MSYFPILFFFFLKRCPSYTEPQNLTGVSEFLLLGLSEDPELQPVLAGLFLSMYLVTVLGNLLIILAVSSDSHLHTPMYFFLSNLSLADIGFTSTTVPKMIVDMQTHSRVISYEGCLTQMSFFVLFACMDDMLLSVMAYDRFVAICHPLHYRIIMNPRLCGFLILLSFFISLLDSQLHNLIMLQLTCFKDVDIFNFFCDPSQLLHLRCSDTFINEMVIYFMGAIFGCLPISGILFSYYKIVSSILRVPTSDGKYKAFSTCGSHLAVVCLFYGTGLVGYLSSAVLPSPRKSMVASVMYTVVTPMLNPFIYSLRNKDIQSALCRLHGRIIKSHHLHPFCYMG
Summary of the method: as §1

O7E24 = system: T8, O7E24
T8 sequence (whole entry): T7 sequence (whole entry) with F193S
Summary of the method: as §1

OR10A2 (Homo sapiens) = target: T9, OR10A2 (Homo sapiens) (UniProt Q9H208)
T9 sequence (whole entry): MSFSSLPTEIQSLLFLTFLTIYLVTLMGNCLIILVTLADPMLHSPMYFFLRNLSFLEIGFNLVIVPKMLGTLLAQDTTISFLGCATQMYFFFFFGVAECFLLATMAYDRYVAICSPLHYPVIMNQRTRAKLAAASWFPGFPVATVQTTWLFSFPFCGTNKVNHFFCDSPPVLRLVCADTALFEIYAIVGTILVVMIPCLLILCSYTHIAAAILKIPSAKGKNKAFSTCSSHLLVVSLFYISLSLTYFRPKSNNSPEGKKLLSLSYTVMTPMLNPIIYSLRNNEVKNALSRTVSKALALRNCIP
Summary of the method: as §1

OR10A3 (Homo sapiens) = target: T10, OR10A3 (Homo sapiens) (UniProt P58181)
T10 sequence (whole entry): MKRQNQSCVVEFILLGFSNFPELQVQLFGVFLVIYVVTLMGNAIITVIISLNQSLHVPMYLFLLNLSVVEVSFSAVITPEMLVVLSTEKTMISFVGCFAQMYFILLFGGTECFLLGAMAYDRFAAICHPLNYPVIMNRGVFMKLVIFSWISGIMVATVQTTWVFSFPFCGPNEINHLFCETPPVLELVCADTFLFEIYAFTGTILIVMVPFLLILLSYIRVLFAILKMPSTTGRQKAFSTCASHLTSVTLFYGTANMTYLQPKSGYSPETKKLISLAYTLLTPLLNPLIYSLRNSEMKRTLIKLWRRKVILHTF
Summary of the method: as §1

OR10A4 (Homo sapiens) = target: T11, OR10A4 (Homo sapiens) (UniProt Q9H209)
T11 sequence (whole entry): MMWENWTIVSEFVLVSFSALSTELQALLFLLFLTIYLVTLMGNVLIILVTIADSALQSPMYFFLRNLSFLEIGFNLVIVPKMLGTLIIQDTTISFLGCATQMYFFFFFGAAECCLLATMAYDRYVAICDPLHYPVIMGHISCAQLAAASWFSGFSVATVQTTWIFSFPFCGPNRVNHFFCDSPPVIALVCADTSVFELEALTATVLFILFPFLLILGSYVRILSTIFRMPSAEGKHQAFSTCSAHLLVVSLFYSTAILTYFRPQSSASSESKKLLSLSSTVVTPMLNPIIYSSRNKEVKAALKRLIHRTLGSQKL
Summary of the method: as §1

OR10A5 (Homo sapiens) = target: T12, OR10A5 (Homo sapiens) (UniProt Q9H207)
T12 sequence (whole entry): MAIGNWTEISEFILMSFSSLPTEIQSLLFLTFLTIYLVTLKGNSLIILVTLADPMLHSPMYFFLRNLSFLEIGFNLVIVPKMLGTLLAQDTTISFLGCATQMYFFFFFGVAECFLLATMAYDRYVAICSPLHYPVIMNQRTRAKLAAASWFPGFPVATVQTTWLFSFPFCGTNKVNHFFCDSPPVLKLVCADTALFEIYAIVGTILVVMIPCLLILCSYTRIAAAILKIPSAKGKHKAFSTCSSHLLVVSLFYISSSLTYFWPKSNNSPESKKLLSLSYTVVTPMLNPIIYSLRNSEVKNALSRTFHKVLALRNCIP
Summary of the method: as §1

OR10A6 (Homo sapiens) = target: T13, OR10A6 (Homo sapiens) (UniProt Q8NH74)
T13 sequence (whole entry): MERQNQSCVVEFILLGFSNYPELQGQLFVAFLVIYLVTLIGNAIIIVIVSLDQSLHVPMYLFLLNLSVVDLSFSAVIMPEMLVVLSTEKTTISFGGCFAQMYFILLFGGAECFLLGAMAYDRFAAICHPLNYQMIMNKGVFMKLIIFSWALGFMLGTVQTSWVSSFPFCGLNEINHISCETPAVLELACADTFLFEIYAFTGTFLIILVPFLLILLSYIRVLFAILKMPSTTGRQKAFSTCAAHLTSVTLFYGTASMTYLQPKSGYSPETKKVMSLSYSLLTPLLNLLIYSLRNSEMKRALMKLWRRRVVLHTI
Summary of the method: as §1

OR10A7 (Homo sapiens) = target: T14, OR10A7 (Homo sapiens) (UniProt Q8NGE5)
T14 sequence (whole entry): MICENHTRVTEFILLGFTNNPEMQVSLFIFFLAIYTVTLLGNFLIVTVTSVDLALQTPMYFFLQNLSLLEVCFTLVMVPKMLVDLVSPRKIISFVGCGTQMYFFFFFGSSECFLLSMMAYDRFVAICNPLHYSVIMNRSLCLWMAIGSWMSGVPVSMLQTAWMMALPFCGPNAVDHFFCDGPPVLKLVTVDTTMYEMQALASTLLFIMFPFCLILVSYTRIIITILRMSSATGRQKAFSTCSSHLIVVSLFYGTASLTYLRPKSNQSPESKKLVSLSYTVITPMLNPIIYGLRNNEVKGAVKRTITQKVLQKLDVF
Summary of the method: as §1

OR10AD1 (Homo sapiens) = target: T15, OR10AD1 (Homo sapiens) (UniProt Q8NGE0)
T15 sequence (whole entry): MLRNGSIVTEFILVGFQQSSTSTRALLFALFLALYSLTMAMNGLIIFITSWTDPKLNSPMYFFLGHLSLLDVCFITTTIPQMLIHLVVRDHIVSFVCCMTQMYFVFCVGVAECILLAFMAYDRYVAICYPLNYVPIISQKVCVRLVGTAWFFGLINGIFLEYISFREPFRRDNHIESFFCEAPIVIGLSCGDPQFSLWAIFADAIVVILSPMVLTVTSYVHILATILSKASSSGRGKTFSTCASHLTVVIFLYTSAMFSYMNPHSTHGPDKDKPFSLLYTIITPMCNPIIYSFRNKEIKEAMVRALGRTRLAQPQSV
Summary of the method: as §1

OR10AG1 (Homo sapiens) = target: T16, OR10AG1 (Homo sapiens) (UniProt Q8NH19)
T16 sequence (whole entry): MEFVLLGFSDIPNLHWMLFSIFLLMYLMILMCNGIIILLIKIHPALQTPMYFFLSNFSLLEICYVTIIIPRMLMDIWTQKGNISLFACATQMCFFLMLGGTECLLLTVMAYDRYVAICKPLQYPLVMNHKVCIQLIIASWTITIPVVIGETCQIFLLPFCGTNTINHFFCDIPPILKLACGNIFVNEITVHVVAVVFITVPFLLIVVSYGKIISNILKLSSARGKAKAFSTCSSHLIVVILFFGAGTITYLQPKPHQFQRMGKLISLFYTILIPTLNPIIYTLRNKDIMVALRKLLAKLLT
Summary of the method: as §1

OR10C1 (Homo sapiens) = target: T17, OR10C1 (Homo sapiens) (UniProt Q96KK4)
T17 sequence (whole entry): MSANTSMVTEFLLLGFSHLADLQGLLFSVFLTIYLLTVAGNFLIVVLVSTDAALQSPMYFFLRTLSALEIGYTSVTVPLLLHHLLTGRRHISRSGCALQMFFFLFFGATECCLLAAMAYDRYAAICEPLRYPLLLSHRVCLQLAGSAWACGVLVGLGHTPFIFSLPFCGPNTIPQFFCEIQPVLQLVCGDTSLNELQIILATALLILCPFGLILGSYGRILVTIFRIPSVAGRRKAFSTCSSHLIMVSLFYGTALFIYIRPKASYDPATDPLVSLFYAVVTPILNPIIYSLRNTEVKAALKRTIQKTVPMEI
Summary of the method: as §1

OR10D3 (Homo sapiens) = target: T18, OR10D3 (Homo sapiens) (UniProt Q8NH80)
T18 sequence (whole entry): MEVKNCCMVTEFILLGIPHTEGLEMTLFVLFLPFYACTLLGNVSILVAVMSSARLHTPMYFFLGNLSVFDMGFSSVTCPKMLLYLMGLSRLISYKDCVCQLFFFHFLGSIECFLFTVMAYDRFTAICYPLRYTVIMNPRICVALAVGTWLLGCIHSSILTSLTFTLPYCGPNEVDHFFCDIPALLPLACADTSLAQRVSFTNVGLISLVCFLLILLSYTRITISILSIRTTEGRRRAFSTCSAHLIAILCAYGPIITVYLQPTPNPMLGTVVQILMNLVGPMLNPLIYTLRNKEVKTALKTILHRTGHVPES
Summary of the method: as §1

Measured: odorant receptor agonist call

CC1=NC(C)C(C)S1 (stereo not drawn)
inactive: all assays above
